Data as given in ChEMBL document CHEMBL4004844, “Structure-based design, synthesis and antitumoral evaluation of enulosides” (Eur J Med Chem, 2017).

How the values were obtained:
[1] = system: HEp-2; assay: Growth inhibition of human Hep2 cells after 72 hrs by MTT assay; type: functional, cell-based; conditions: HEp-2, 72 h
Procedure, shortened: (§1)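 Cells kept in RPMI 1640 or DMEM with 10% FBS, 2 mM glutamine, penicillin/streptomycin, at 37 °C and 5% CO2. Seeded at 10⁵ cells/mL (adherent NCI-H292, MCF-7, HEP-2) or 3 × 10⁵ cells/mL (HL-60). Compounds at 0.1–25 in 0.1% DMSO for 72 h, with DMSO controls. MTT read at 595 nm. IC50 with 95% CI from nonlinear regression, two experiments.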

[2] = system: HL-60; assay: Growth inhibition of human HL60 cells after 72 hrs by MTT assay; type: functional, cell-based; conditions: HL-60, 72 h
[3] = system: NCI-H292; assay: Growth inhibition of human NCI-H292 cells after 72 hrs by MTT assay; type: functional, cell-based; conditions: NCI-H292, 72 h; procedure, shortened: as §1
[4] = Solubility in water; type: physicochemical; conditions: buffer
[5] = system: MCF7; assay: Growth inhibition of human MCF7 cells after 72 hrs by MTT assay; type: functional, cell-based; conditions: MCF7, 72 h; procedure, shortened: as §1
[6] = system: HEp-2; assay: Growth inhibition of human Hep2 cells at 25 ug/ml after 72 hrs by MTT assay relative to control; type: functional; conditions: HEp-2, 72 h, read-out: GI
Procedure, shortened: (§2)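 Preliminary single-concentration screen at 25 by MTT reduction. Cells seeded at 10⁵ cells/mL (adherent) or 3 × 10⁵ cells/mL (HL-60), exposed for 72 h in 0.1% DMSO. Percent growth inhibition relative to DMSO-treated controls, from absorbance at 595 nm.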

[7] = system: MCF7; assay: Growth inhibition of human MCF7 cells at 25 ug/ml after 72 hrs by MTT assay relative to control; type: functional; conditions: MCF7, 72 h, read-out: GI; procedure, shortened: as §2
[8] = system: NCI-H292; assay: Growth inhibition of human NCI-H292 cells at 25 ug/ml after 72 hrs by MTT assay relative to control; type: functional; conditions: NCI-H292, 72 h, read-out: GI; procedure, shortened: as §2
[9] = system: HL-60; assay: Growth inhibition of human HL60 cells at 25 ug/ml after 72 hrs by MTT assay relative to control; type: functional; conditions: HL-60, 72 h, read-out: GI; procedure, shortened: as §2

IC50 [2] [µM]	IC50 [3] [µM]	solubility [4]	IC50 [5] [µM]	Compound	IC50 [1] [µM]	inhibition of growth at 25 µg/mL [6] [%]	inhibition of growth at 25 µg/mL [7] [%]	inhibition of growth at 25 µg/mL [8] [%]	inhibition of growth at 25 µg/mL [9] [%]
7.9	35.5	Soluble	–	COCCOCCOCCO[C@@H]1C=CC(=O)[C@@H](CO)O1	32.1	–	–	–	–
2.5	12.7	–	–	C#CCCO[C@@H]1C=CC(=O)[C@@H](CO)O1	7.1	–	–	–	–
4.9	10.3	–	16.3	C=CCO[C@@H]1C=CC(=O)[C@@H](CO)O1	26.1	–	–	–	–
9.3	6.6	–	10.4	C#CCO[C@@H]1C=CC(=O)[C@@H](CO)O1	15.4	–	–	–	–
10.7	15.6	–	18.3	CCCO[C@@H]1C=CC(=O)[C@@H](CO)O1	13.4	–	–	–	–
3.5	18	–	–	CCO[C@@H]1C=CC(=O)[C@@H](CO)O1	5.8	100	97.2	100	100
–	–	–	–	CCO[C@@H]1C=C[C@H](O)[C@@H](CO)O1	–	12.5	20.4	17.4	31.4
9.7	24.2	–	36	CC(C)O[C@@H]1C=CC(=O)[C@@H](CO)O1	34.9	–	–	–	–
4.2	19.8	–	20.7	O=C1C=C[C@@H](OC2CCCC2)O[C@@H]1CO	8	–	–	–	–
13.3	2.6	–	11	O=C1C=C[C@@H](OC2CCCCC2)O[C@@H]1CO	7.5	–	–	–	–
27.3	3.8	–	11.1	O=C1C=C[C@@H](OCc2ccccc2)O[C@@H]1CO	8.5	–	–	–	–
–	–	–	–	CCO[C@@H]1C=C[C@H](OC(C)=O)[C@@H](COC(C)=O)O1	–	9.3	5.1	2.1	12.3
–	0.6	–	0.6	COc1cccc2c1C(=O)c1c(O)c3c(c(O)c1C2=O)C[C@@](O)(C(=O)CO)C[C@@H]3O[C@H]1C[C@H](N)[C@H](O)[C@H](C)O1 [DOXORUBICIN]	1.3	–	–	–	–
